Assay results taken from ChEMBL document CHEMBL4689842, “EUbOPEN Chemogenomics Library wave 1” (2021).

Test system: Fibroblast
Experiment: Multiplex assay against human fibroblast
Type: toxicity, cell-based
Method in brief: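 On a CQ1 microscope at 37°C and 5% CO2, live cells were imaged after compound addition. They had been stained at seeding with Hoechst33342, BioTracker Green Microtubule Cytoskeleton Dye, MitoTracker Red and Annexin V Alexa Fluor 680. CellPathfinder machine-learning gating assigned cells to Hoechst high-intensity objects or normal cells, normal cells to healthy, pyknosed or fragmented nuclei, and pyknosed cells to mitotic or apoptotic. Tubulin, mitochondrial-mass and membrane-permeability phenotypes are per cents of healthy-nucleus cells.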

[1] = 12 h, 1 µM, compound concentration 1 uM, replicate 1
[2] = 12 h, 1 µM, compound concentration 1 uM, replicate 2
[3] = 12 h, 10 µM, compound concentration 10 uM, replicate 1
[4] = 12 h, 10 µM, compound concentration 10 uM, replicate 2
[5] = 24 h, 1 µM, compound concentration 1 uM, replicate 1
[6] = 24 h, 1 µM, compound concentration 1 uM, replicate 2
[7] = 24 h, 10 µM, compound concentration 10 uM, replicate 1
[8] = 24 h, 10 µM, compound concentration 10 uM, replicate 2
[9] = 48 h, 1 µM, compound concentration 1 uM, replicate 1
[10] = 48 h, 1 µM, compound concentration 1 uM, replicate 2
[11] = 48 h, 10 µM, compound concentration 10 uM, replicate 1
[12] = 48 h, 10 µM, compound concentration 10 uM, replicate 2

CNC(=O)Nc1ccc(-c2nc(N3CC4CCC(C3)O4)c3cnn(C4CCC5(CC4)OCCO5)c3n2)cc1
Population Apoptotic (%) [1]: 47%
Population Fragmented Nuclei (%) [1]: 38%
Population Healthy Nuclei (%) [1]: 32%
Population Hoechst High Intensity Objects (%) [1]: 14%
Population Membrane Permeable-Phenotype (%) [1]: 29%
Population Mitochondria Different-Phenotype (%) [1]: 4%
Population Mitotic Cells (%) [1]: 52%
Population Normal (%) [1]: 85%
Population Pyknosed Nuclei (%) [1]: 28%
Population Tubulin-Different-Phenotype (%) [1]: 54%
Total Cell Count [1]: 85
Population Apoptotic (%) [2]: 0%
Population Fragmented Nuclei (%) [2]: 28%
Population Healthy Nuclei (%) [2]: 55%
Population Hoechst High Intensity Objects (%) [2]: 10%
Population Membrane Permeable-Phenotype (%) [2]: 5%
Population Mitochondria Different-Phenotype (%) [2]: 13%
Population Mitotic Cells (%) [2]: 100%
Population Normal (%) [2]: 89%
Population Pyknosed Nuclei (%) [2]: 16%
Population Tubulin-Different-Phenotype (%) [2]: 18%
Total Cell Count [2]: 54
Population Apoptotic (%) [3]: 50%
Population Fragmented Nuclei (%) [3]: 28%
Population Healthy Nuclei (%) [3]: 29%
Population Hoechst High Intensity Objects (%) [3]: 16%
Population Membrane Permeable-Phenotype (%) [3]: 30%
Population Mitochondria Different-Phenotype (%) [3]: 15%
Population Mitotic Cells (%) [3]: 50%
Population Normal (%) [3]: 83%
Population Pyknosed Nuclei (%) [3]: 41%
Population Tubulin-Different-Phenotype (%) [3]: 96%
Total Cell Count [3]: 104
Population Apoptotic (%) [4]: 25%
Population Fragmented Nuclei (%) [4]: 13%
Population Healthy Nuclei (%) [4]: 54%
Population Hoechst High Intensity Objects (%) [4]: 6%
Population Membrane Permeable-Phenotype (%) [4]: 36%
Population Mitochondria Different-Phenotype (%) [4]: 75%
Population Mitotic Cells (%) [4]: 75%
Population Normal (%) [4]: 93%
Population Pyknosed Nuclei (%) [4]: 32%
Total Cell Count [4]: 107
Population Apoptotic (%) [5]: 38%
Population Fragmented Nuclei (%) [5]: 30%
Population Healthy Nuclei (%) [5]: 33%
Population Hoechst High Intensity Objects (%) [5]: 20%
Population Membrane Permeable-Phenotype (%) [5]: 25%
Population Mitochondria Different-Phenotype (%) [5]: 10%
Population Mitotic Cells (%) [5]: 61%
Population Normal (%) [5]: 79%
Population Pyknosed Nuclei (%) [5]: 35%
Population Tubulin-Different-Phenotype (%) [5]: 60%
Total Cell Count [5]: 74
Population Apoptotic (%) [6]: 25%
Population Fragmented Nuclei (%) [6]: 19%
Population Healthy Nuclei (%) [6]: 64%
Population Hoechst High Intensity Objects (%) [6]: 18%
Population Membrane Permeable-Phenotype (%) [6]: 8%
Population Mitochondria Different-Phenotype (%) [6]: 6%
Population Mitotic Cells (%) [6]: 75%
Population Normal (%) [6]: 81%
Population Pyknosed Nuclei (%) [6]: 16%
Population Tubulin-Different-Phenotype (%) [6]: 23%
Total Cell Count [6]: 55
Population Apoptotic (%) [7]: 77%
Population Fragmented Nuclei (%) [7]: 28%
Population Healthy Nuclei (%) [7]: 35%
Population Hoechst High Intensity Objects (%) [7]: 18%
Population Membrane Permeable-Phenotype (%) [7]: 25%
Population Mitochondria Different-Phenotype (%) [7]: 37%
Population Mitotic Cells (%) [7]: 22%
Population Normal (%) [7]: 81%
Population Pyknosed Nuclei (%) [7]: 35%
Population Tubulin-Different-Phenotype (%) [7]: 88%
Total Cell Count [7]: 93
Population Apoptotic (%) [8]: 41%
Population Fragmented Nuclei (%) [8]: 8%
Population Healthy Nuclei (%) [8]: 42%
Population Hoechst High Intensity Objects (%) [8]: 6%
Population Membrane Permeable-Phenotype (%) [8]: 44%
Population Mitochondria Different-Phenotype (%) [8]: 84%
Population Mitotic Cells (%) [8]: 58%
Population Normal (%) [8]: 93%
Population Pyknosed Nuclei (%) [8]: 49%
Population Tubulin-Different-Phenotype (%) [8]: 96%
Total Cell Count [8]: 90
Population Apoptotic (%) [9]: 33%
Population Fragmented Nuclei (%) [9]: 42%
Population Healthy Nuclei (%) [9]: 37%
Population Hoechst High Intensity Objects (%) [9]: 19%
Population Membrane Permeable-Phenotype (%) [9]: 13%
Population Mitochondria Different-Phenotype (%) [9]: 8%
Population Mitotic Cells (%) [9]: 66%
Population Normal (%) [9]: 80%
Population Pyknosed Nuclei (%) [9]: 19%
Population Tubulin-Different-Phenotype (%) [9]: 43%
Total Cell Count [9]: 76
Population Apoptotic (%) [10]: 75%
Population Fragmented Nuclei (%) [10]: 33%
Population Healthy Nuclei (%) [10]: 61%
Population Hoechst High Intensity Objects (%) [10]: 12%
Population Membrane Permeable-Phenotype (%) [10]: 10%
Population Mitochondria Different-Phenotype (%) [10]: 2%
Population Mitotic Cells (%) [10]: 25%
Population Normal (%) [10]: 87%
Population Pyknosed Nuclei (%) [10]: 5%
Population Tubulin-Different-Phenotype (%) [10]: 10%
Total Cell Count [10]: 88
Population Apoptotic (%) [11]: 50%
Population Fragmented Nuclei (%) [11]: 42%
Population Healthy Nuclei (%) [11]: 37%
Population Hoechst High Intensity Objects (%) [11]: 19%
Population Membrane Permeable-Phenotype (%) [11]: 19%
Population Mitochondria Different-Phenotype (%) [11]: 61%
Population Mitotic Cells (%) [11]: 50%
Population Normal (%) [11]: 80%
Population Pyknosed Nuclei (%) [11]: 20%
Population Tubulin-Different-Phenotype (%) [11]: 80%
Total Cell Count [11]: 87
Population Apoptotic (%) [12]: 33%
Population Fragmented Nuclei (%) [12]: 48%
Population Healthy Nuclei (%) [12]: 49%
Population Hoechst High Intensity Objects (%) [12]: 9%
Population Membrane Permeable-Phenotype (%) [12]: 18%
Population Mitochondria Different-Phenotype (%) [12]: 12%
Population Mitotic Cells (%) [12]: 66%
Population Normal (%) [12]: 90%
Population Pyknosed Nuclei (%) [12]: 2%
Population Tubulin-Different-Phenotype (%) [12]: 92%
Total Cell Count [12]: 122
